Common to all, as to format: functional
Series [1] relates to Candida. The experiment in a line: Tested in vitro for antifungal activity against Candida species. at pH 5.8. The procedure, abridged: (§1)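 Liquid serial-dilution MIC against 3 freshly isolated clinical Candida strains (two C. glabrata, one C. krusei) in Sabouraud broth at pH 7.2 or 5.8. Inoculum was 10³/mL after 18 h pre-culture at 37 °C, read at 24 h, 37 °C. Range was 0.25–256 μg/mL. Endpoint was no visible growth versus a DMSO/water blank.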

Series [2] has as its system Candida. The experiment in a line: Tested In vitro for antifungal activity against Candida species. at pH 7.2. The procedure, abridged: as §1
For series [3], the system named is Candida. Kind of series: Tested in vitro for antifungal activity against Candida species. at pH 5.8 (percent of resistant species at 256 ug/mL). The procedure, abridged: (§2)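 Broth serial-dilution test in Sabouraud broth at pH 7.2 or 5.8, against 3 fresh clinical non-albicans isolates (two C. glabrata, one C. krusei). Inocula were 10³/mL, pre-grown 18 h at 37 °C. Compound was twofold-diluted over 0.25–256 µg/mL and read at 24 h, 37 °C for visible growth.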

The subject of series [4] is Candida albicans. The experiment in a line: In vitro antifungal activity against 40 strains of Candida albicans at pH 7.2; (percent of resistant species at 256 ug/mL). The procedure, abridged: (§3)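 Broth serial-dilution test in Sabouraud broth at pH 7.2 or 5.8, against 40 fresh clinical C. albicans isolates from hospitalized patients. Inocula were 10³/mL, pre-grown 18 h at 37 °C in Sabouraud dextrose broth. Compound from a DMSO/water stock was twofold-diluted over 0.25–256 µg/mL. Visible growth was read at 24 h, 37 °C.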

The subject of series [5] is Candida albicans. Kind of series: In vitro antifungal activity against 40 strains of Candida albicans at pH 5.8; (percent of resistant species at 256 ug/mL). Summed up: as §3
Series [6] has as its system Candida albicans. The experiment in a line: In vitro antifungal activity against 40 strains of Candida albicans at pH 7.2. Summed up: (§4)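 Broth serial-dilution MIC against 40 clinical C. albicans isolates from hospitalized patients, grown in Sabouraud broth at pH 7.2 or 5.8. Cells were pre-grown 18 h at 37 °C, inoculated at 10³/mL, and read at 24 h, 37 °C. Doubling dilutions ran 0.25–256 μg/mL from a DMSO/water solution. MIC was the lowest concentration with no visible growth against a DMSO/water blank.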

In series [7] the test system is Candida. The experiment in a line: Tested In vitro for antifungal activity against Candida species. at pH 7.2; (range is from 1 to 32). Summed up: as §1
The subject of series [8] is Candida albicans. The experiment in a line: TIn vitro antifungal activity against 40 strains of Candida albicans at pH 5.8; (range is from 4 to 64). Summed up: as §4
Series [9] has as its system Candida. Kind of series: Tested in vitro for antifungal activity against Candida species. at pH 5.8 (range is from 8 to 256). Summed up: as §1
Series [10] deals with Candida. Kind of series: Tested In vitro for antifungal activity against Candida species. at pH 7.2; (percent of resistant species at 256 ug/mL). The procedure, abridged:
as §2

The target in series [11] is Lanosterol 14-alpha demethylase (Candida albicans (strain SC5314 / ATCC MYA-2876) (Yeast), UniProt P10613). Kind of series: Anticandida activity- (MIC90 compound) / (MIC90 bifonazole).
Series [12] relates to Candida albicans. The experiment in a line: In vitro antifungal activity against 40 strains of Candida albicans at pH 5.8. Summed up:
as §4

Series [13] has as its system Candida albicans. The experiment in a line: IIn vitro antifungal activity against 40 strains of Candida albicans at pH 7.2; minimum inhibitory concentration (range is from 2 to 64). The procedure, abridged: as §4
For series [14], the system named is Candida. Kind of series: Tested in vitro for antifungal activity against Candida species. at pH 5.8 (value ranges from 16 to 128). The procedure, abridged:
as §1

Series [15] deals with Candida. The experiment in a line: Tested in vitro for antifungal activity at pH 7.2 (percent of resistant species at 256 ug/mL). The procedure, abridged: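 Sabouraud broth serial-dilution test (0.25–256 µg/mL, 10³/mL inocula, 24 h at 37 °C), run at the stated pH on clinical isolates: 40 C. albicans and 3 Candida spp. (two C. glabrata, one C. krusei).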
Series [16] relates to Candida albicans. Kind of series: In vitro antifungal activity against 40 strains of Candida albicans at pH 5.8; (range is from 4 to 64). The procedure, abridged: as §4
The subject of series [17] is Candida albicans. Kind of series: IIn vitro antifungal activity against 40 strains of Candida albicans at pH 7.2; minimum inhibitory concentration (range is from 2 to 128). The procedure, abridged:
as §4

In series [18] the test system is Candida. Kind of series: Tested In vitro for antifungal activity against Candida species. at pH 7.2; (range is from 8 to 256). The procedure, abridged: as §1
Series [19] has as its system Candida albicans. The experiment in a line: In vitro antifungal activity against 40 strains of Candida albicans at pH 5.8; value ranges from 256 to >256. The procedure, abridged: as §4
Series [20] relates to Candida albicans. The experiment in a line: In vitro antifungal activity against 40 strains of Candida albicans at pH 5.8 (percent of resistant species at 256 ug/mL). The procedure, abridged:
as §3

Series [21] relates to Candida albicans. The experiment in a line: In vitro antifungal activity against Candida albicans (40 strains) at pH 7.2; (percent of resistant species at 256 ug/mL). The procedure, abridged: as §3
For series [22], the system named is Candida. The experiment in a line: Tested In vitro for antifungal activity against Candida species. at pH 7.2 (percent of resistant species at 256 ug/mL). The procedure, abridged:
as §2

Series [23] deals with Candida albicans. The experiment in a line: In vitro antifungal activity against 40 strains of Candida albicans at pH 7.2; value ranges from 128 to >256. Summed up:
as §4

Values after ≈ are worked out from the molar mass of the structure shown.

Lanosterol 14-alpha demethylase, sequence (P10613 whole entry): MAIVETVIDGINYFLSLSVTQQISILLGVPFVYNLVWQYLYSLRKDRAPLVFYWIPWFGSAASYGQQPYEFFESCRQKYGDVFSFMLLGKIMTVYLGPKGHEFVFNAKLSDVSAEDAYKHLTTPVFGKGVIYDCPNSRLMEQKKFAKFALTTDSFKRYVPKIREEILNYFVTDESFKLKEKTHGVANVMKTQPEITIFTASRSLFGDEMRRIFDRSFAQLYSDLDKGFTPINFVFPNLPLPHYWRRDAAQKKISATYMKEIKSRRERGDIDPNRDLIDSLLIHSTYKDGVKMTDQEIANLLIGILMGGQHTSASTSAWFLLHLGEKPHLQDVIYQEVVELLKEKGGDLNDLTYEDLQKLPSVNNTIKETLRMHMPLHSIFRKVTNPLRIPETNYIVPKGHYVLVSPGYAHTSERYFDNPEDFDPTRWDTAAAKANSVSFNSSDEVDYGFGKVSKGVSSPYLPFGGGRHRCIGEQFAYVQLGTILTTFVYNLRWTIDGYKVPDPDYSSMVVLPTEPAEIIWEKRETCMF

The MIC is the lowest concentration that inhibits growth of the organism. The low end stands for a more susceptible organism, the high end for a less susceptible organism. For orientation: MIC50 means the lowest concentration that inhibits either 50% of growth or 50% of the strains tested, depending on the study. A low value points to higher susceptibility. For orientation: MIC90 means an inhibitory concentration at the 90% level, which refers to growth in some studies and to a panel of isolates in others. Low values mean higher susceptibility, high ones lower susceptibility. Regarding `N#Cc1ccc(-c2c[nH]cc2[C@H](c2ccc(Cl)cc2Cl)n2ccnc2)cc1`, the minimal inhibitory concentration (MIC) with Candida [1] was found to be 58 mg/L (≈ 147 µM); against Candida [2], 32.4 mg/L (≈ 82.4 µM); in the series on Candida albicans [6], 13.2 mg/L (≈ 33.6 µM); against Candida albicans [12], 41.3 mg/L (≈ 105 µM). The MIC50 worked out at 64 mg/L (≈ 163 µM) in the series with Candida [1], 16 mg/L (≈ 40.7 µM) in the series on Candida [2], 8 mg/L (≈ 20.3 µM) with Candida albicans [6] and 8 mg/L (≈ 20.3 µM) in the series on Candida albicans [12]. Besides, the MIC90 was 256 mg/L (≈ 651 µM) in the series with Candida [1], 64 mg/L (≈ 163 µM) against Candida [2], 32 mg/L (≈ 81.4 µM) in the series on Candida albicans [6] and 32 mg/L (≈ 81.4 µM) in the series with Candida albicans [12]. The Resistance with Candida [3], in the series on Candida albicans [4], in the series on Candida albicans [5] and with Candida [10] was 0% throughout. Further, the Range in the series on Candida [7] was 32 µg/mL; with Candida albicans [8], 64 µg/mL; in the series with Candida [9], 256 µg/mL; with Candida albicans [13] it was 64 µg/mL. In addition, the Ratio in [11] came to 6.3.
As for `Clc1ccc([C@H](c2c[nH]cc2-c2ccc(-c3ccccc3)cc2)n2ccnc2)c(Cl)c1`, the Range in the series on Candida [14] was found to be 128 µg/mL; in the series with Candida albicans [16] it was 64 µg/mL; with Candida albicans [17], 128 µg/mL; in the series with Candida [18], 256 µg/mL. Besides, the Resistance in the series on Candida [15], in the series with Candida albicans [4] and with Candida albicans [5] was 0% throughout. Also, the MIC in the series with Candida [1] amounted to 53.3 mg/L (≈ 120 µM); with Candida [2], 90.6 mg/L (≈ 204 µM); against Candida albicans [6], 14.9 mg/L (≈ 33.5 µM); in the series with Candida albicans [12], 10.1 mg/L (≈ 22.6 µM). Moreover, the MIC50 in the series on Candida [1] amounted to 16 mg/L (≈ 36 µM); against Candida [2], 8 mg/L (≈ 18 µM); against Candida albicans [6], 8 mg/L (≈ 18 µM); in the series with Candida albicans [12], 8 mg/L (≈ 18 µM). The MIC90 in the series with Candida [1] came out at 128 mg/L (≈ 288 µM); with Candida [2] it was 256 mg/L (≈ 576 µM); in the series with Candida albicans [6] it was 8 mg/L (≈ 18 µM); against Candida albicans [12], 8 mg/L (≈ 18 µM). Also, the “% R” value with Candida [3] is recorded as 0%. In series [11], the Ratio is reported as 5.6.
Turning to `CC(C)(C)c1ccc(-c2c[nH]cc2[C@@H](c2ccc(Cl)cc2Cl)n2ccnc2)cc1`, the Range in the series on Candida albicans [19], with Candida [1], with Candida [2] and in the series on Candida albicans [23] was more than 256 µg/mL throughout. Besides, the MIC50 against Candida [1], against Candida [2], in the series with Candida albicans [6] and with Candida albicans [12] was more than 256 mg/L throughout. Moreover, the MIC90 with Candida [1], against Candida [2], against Candida albicans [6] and against Candida albicans [12] was more than 256 mg/L each time. For the same compound, the Resistance with Candida [3] was 100%; in the series with Candida albicans [20], 97%; in the series with Candida albicans [21], 80%; with Candida [22] it was 100%. For the same compound, the MIC is 165 mg/L (≈ 388 µM) in the series on Candida albicans [6] and 256 mg/L (≈ 603 µM) against Candida albicans [12]. Also, the Ratio in series [11] stood at 47.

The values are drawn from ChEMBL document CHEMBL1135477, “Antifungal agents. 10. New derivatives of 1-[(aryl)[4-aryl-1H-pyrrol-3-yl]methyl]-1H-imidazole, synthesis, anti-candida activity, and quantitative structure-analysis relationship studies” (J Med Chem, 2002).
